Assay outcomes deposited in PubChem by SRMLSC.
HCT116 bCat-KO: beta-catenin-lacking colon tumor cell growth suppression; HCT116 beta-catenin knockout viability, CellTiter-Glo, 60 h; active compounds read low; viability, % at 10 µM; 140,000 tested, 1.5% active; AID 818;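 active = viability at or under a set limit, the compound median less 4 SD, cut at about 6% in these data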;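 note: 0% = Hyamine 1622 control at 20 µM and 100% = untreated cell control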
Fibroblast inh: blocks proliferation of human lung fibroblasts; AID 719; 85,000 tested, 1.1% active; viability, % at 10 µM; LL 47 human lung fibroblast viability, ATP luminescence; active compounds read low;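 active = viability at or below 50% in the single dose screen; inactive = viability above 50%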;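 note: compound exposure lasted 72 h before the ATP readout; 100% = median luminescence of untreated cell-only wells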
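Test system: LL 47 human lung fibroblasts / Quantity: 1,150 cells in each well / Medium: IMEM growth medium with 15% fetal bovine serum / Incubation: 72 h compound exposure at 37 °C after overnight plating / Detection: CellTiter-Glo luminescence measuring cellular ATP / Read-out: % viability versus median cells-only luminescence / Benchmarks: cell-only wells, no compound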
HCT116 PTEN-null: PTEN-deleted cell growth suppression; HCT116 PTEN-null viability, CellTiter-Glo, 60 h; active compounds read low; viability, % at 10 µM; 140,000 tested, 1.2% active; AID 827;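 active = viability at or below a set limit, 4 SD under the median of all tested compounds, cut at about 3.7% in these data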;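 note: PTEN knockout HCT116 line with beta catenin targeted HCT116 as companion control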
H69AR inhibit: blocks growth of human H69AR lung tumor cells; viability, % at 10 µM; 85,000 tested, 6% active; H69AR lung tumor viability, ATP luminescence, 72 h; active compounds read low;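 active = viability at or below 40%; inactive = viability above 40%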;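 note: multidrug resistant small cell line overexpressing MRP-1 efflux transporter; 100% = mean luminescence of untreated control wells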
HUVEC inhibit: inhibitors of human endothelial cell proliferation | viability, % at 10 µM (by protocol) | AID 648 | HUVEC proliferation, CellTiter-Glo luminescence, 72 h; active compounds read low | 86,000 tested, 1.1% active;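 active = viability at or below 30%; inactive = viability above 30%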;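 note: 100% = median luminescence of DMSO-only cell control wells on each plate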
* hit, by the source's call; · = no result shown. The entries come from a sample that favours hits as a whole.

SMILES	HCT116 bCat-KO	Fibroblast inh	HCT116 PTEN-null	H69AR inhibit	HUVEC inhibit
CCc1cc(-c2[nH]ncc2-c2ccc3c(c2)OCO3)c(O)cc1O	48	71	45	79	9.7*
COc1ccccc1Nc1nc(N)nc(CN2CCC(Cc3ccccc3)CC2)n1	77	92	73	40*	72
C/C(=N/OCO/N=C(/C)c1ccc(F)cc1)c1ccc(F)cc1	71	·	72	·	·
N#Cc1ccc(-c2ccco2)nc1SCC(=O)c1ccc(Cl)cc1	68	93	69	6.2*	38
NC(=O)C1CCN(C(=O)/C=C/c2ccco2)CC1	85	·	95	·	·
Cc1ccsc1/C=N/n1c(-c2ccncc2)n[nH]c1=S	91	·	95	·	·
Clc1ccc2c(N/N=C/c3ccc(Br)cc3)ccnc2c1	1.5*	·	1.3*	·	·
COc1ccc(Cl)cc1NC(=S)NCCSc1ccc(C)cc1	84	·	88	·	·
COc1ccc(-n2c(=O)c3c4c(sc3n3c(=S)[nH]nc23)CCCC4)cc1	81	·	92	·	·
COc1ccc(C2c3c(ncn(CCN4CCOCC4)c3=N)Oc3ccc4ccccc4c32)cc1OC (stereo unspecified)	49	89	43	1.9*	71
N#CCCn1nnc2ccccc21	6.0*	99	6	85	96
CC1CCC(NC(=O)c2cc3c(=O)n(C)c4ccccc4c3n2C)CC1 (stereo unspecified)	73	88	48	29*	68
Cc1cccc(NC(=O)C2NC(=O)CC2c2ccccc2)c1C (stereo unspecified)	90	100	94	100	122
COC(=O)c1ccc(CSc2nnc(NC(=O)C3CC(=O)N(c4ccc5c(c4)OCCO5)C3)s2)cc1 (stereo unspecified)	91	·	87	·	·
Cc1ccc(NC2=C(Cl)C(=O)OC2OC(=O)c2ccco2)c(C)c1 (stereo unspecified)	53	94	57	51	81
CCc1ccc2[nH]c(=O)c(CN(CCCN3CCOCC3)C(=O)Nc3cccc(Cl)c3)cc2c1	1.9*	61	1.9*	29*	15*
Cc1sc2nc(CN3CCOCC3)nc(NCCc3ccccc3)c2c1C	79	97	88	30*	88
COC(=O)NC(=C(Cl)Cl)S(=O)(=O)c1ccccc1	2.6*	34*	1.9*	1.1*	55
CCOC(=O)c1c(NC(C)=O)sc2c1CCC(C=NCCCN(CC)CC)=C2Sc1ccccc1	·	69	·	0.7*	3.2*
CC(C)CNC(=S)N(Cc1ccco1)Cc1cc2cc3c(cc2[nH]c1=O)OCCO3	35	·	27	·	·
CCOC(=O)c1[nH]c2ccc(F)cc2c1NC(=O)C(C)N1CCc2cc(OC)c(OC)cc2C1 (stereo unspecified)	29	74	29	2.4*	60
O=C(c1ccccc1)c1nn(-c2ccccc2)c2nnc(Cc3ccccc3)c(=O)n12	50	104	56	32*	58
O=C(OCn1ncc(Cl)c(Cl)c1=O)c1ccc(F)cc1	0.8*	·	0.5*	·	·
O=C(c1ccc(Br)o1)N1CCN(c2ccc3nnc(-c4ccccc4)n3n2)CC1	37	85	37	74	64
Cc1nc2ccc(Cl)cc2nc(C)/c1=N\O	98	91	100	5.6*	87
SMILES	HCT116 bCat-KO	Fibroblast inh	HCT116 PTEN-null	H69AR inhibit	HUVEC inhibit
C(=N\Nc1nc(Nc2ccccc2)nc(N2CCOCC2)n1)/c1c[nH]c2ccccc12	13	·	10	·	·
C/C(=N\NC(=O)C(C)Oc1ccc([N+](=O)[O-])cc1)c1ccccn1 (stereo unspecified)	4.6*	·	6	·	·
Cc1cc2c3c(c1)C(C)(c1ccccc1)CC(C)(C)N3C(=O)C21C(C#N)=C(N)OC2=C1C(=O)CC(C)(C)C2 (stereo unspecified)	35	79	21	19*	69
CC(NS(=O)(=O)c1cccc(S(=O)(=O)c2ccccc2)c1)C(=O)O (stereo unspecified)	97	·	109	·	·
C=C(C)C1CC=C(C)/C(=N/NC(=O)CNc2ccc(OCC)cc2)C1 (stereo unspecified)	57	·	70	·	·
CSc1nc(N)nc(SCCS(=O)(=O)c2ccc(Cl)cc2)c1C#N	35	88	30	2.5*	72
CNC(=O)c1ccc(-c2sc3nc(N4CCOCC4)c4c(c3c2N)CC(C)(C)OC4)o1	84	93	80	47	72
O=C(CC1(O)C(=O)N(Cc2ccccc2Cl)c2ccccc21)c1ccco1 (stereo unspecified)	12	96	11	15*	68
COc1cccc(C2=CC(c3cccc(OC)c3OC)n3nnnc3N2)c1 (stereo unspecified)	9	·	12	·	·
CCN1CCN(c2cc(-c3ccccc3)nc3cc(-c4cccc(F)c4)nn23)CC1	1.2*	90	1.4*	41	22*
COc1ccc2[nH]c3c(Cl)ncnc3c2c1	5.7*	·	9	·	·
COc1ccc(Nc2oc(COc3ccccc3F)nc2C#N)cc1	57	93	55	5.4*	87
C(=N\n1cnnc1)/c1cn(Cc2ccccc2)c2ccccc12	80	77	80	75	48
CC1(C)N=C(SCC(=O)Nc2ccc(Cl)cc2)C(c2ccc(Cl)cc2)=N1	46	95	36	8.4*	77
COc1ccc2cc3cc(C(=O)NCCc4ccc(OC)c(OC)c4)oc3nc2c1	55	120	50	29*	25*
O=C(NCc1cccnc1)c1sc2cc(Cl)ccc2c1Cl	41	·	61	·	·
COc1ccccc1N1CCN(Cc2cc(Br)c(O)c3ncccc23)CC1	2.2*	3.2*	2.1*	20*	32
O=C(N/N=C/c1c[nH]c2ccccc12)c1cc(-c2ccc(-c3ccccc3)cc2)n[nH]1	1.1*	·	1.3*	·	·
NS(=O)(=O)c1ccc(NC(=S)Nc2nn(Cc3ccc(Cl)cc3Cl)cc2Cl)cc1	81	·	84	·	·
CCC(C)N(NC(C)=O)c1nc(Cl)nc(NC(C)C)n1 (stereo unspecified)	86	·	81	·	·
COC(=O)c1ccc(NCCC(=O)O)cc1	87	·	99	·	·
Cc1ccc(/C=N\NC(=O)c2cc([N+](=O)[O-])cc([N+](=O)[O-])c2)o1	92	·	88	·	·
Cc1ccc(S(=O)(=O)/N=C(\CSC(N)=O)Nc2ccccc2)cc1	101	96	82	24*	96
COc1ccccc1NC(=O)Cn1nnc(-c2ccccc2NS(=O)(=O)c2ccccc2)n1	65	·	66	·	·
CCc1ccccc1NC(=O)CN(C)C(=O)CSc1nn(-c2ccc(F)cc2)c(=S)s1	85	·	86	·	·
SMILES	HCT116 bCat-KO	Fibroblast inh	HCT116 PTEN-null	H69AR inhibit	HUVEC inhibit
CCOc1cc(/C=C(\C#N)c2[nH]nc(N)c2C#N)ccc1O	79	82	84	37*	64
Oc1ccc(-c2nnc(SCC3CCCCC3)o2)cc1	96	102	107	35*	87
O=C(/C=C/c1ccc(Cl)cc1)NC(=S)Nc1ccc(NC(=O)c2ccco2)cc1	17	·	13	·	·
Cc1ccc(OC(=S)Nc2ccc(O)cc2)cc1	88	97	87	15*	70
CC1(C)CC(=O)CC(=O)/C1=N\Nc1c(Cl)cc(Cl)cc1Cl	83	·	90	·	·
COc1ccccc1-n1nc(C(=O)Nc2ccc3c(c2)OCO3)c2ccccc2c1=O	81	85	81	42	74
Cc1ccc(NC(=O)Cn2cnc3sc(C(=O)NCCN(C)C)c(C)c3c2=O)cc1Cl	37	58	57	72	8.3*
O=C(Cn1ncc(Cl)c(Cl)c1=O)N1CCN(S(=O)(=O)c2ccc3ccccc3c2)CC1	1.1*	·	1.1*	·	·
CCN(CC)C(=O)c1cccc2c1C(=O)c1ccccc1-2	94	96	97	92	104
CCCCNC(=O)c1sc2nc(C)cc(COC)c2c1-n1cccc1	85	101	88	35*	99
